# Calls of active or inactive are those of the source. No cut-off for these calls is given here.
# What was measured:
# Bile acid receptor [1] = molecular target: T1, Bile acid receptor (Homo sapiens, UniProt Q96RI1); experiment: Agonist activity at human GST-fused FXR LBD assessed as cofactor peptide interaction with receptor ligand binding domain by FRET assay
# T1 sequence (Q96RI1 whole entry): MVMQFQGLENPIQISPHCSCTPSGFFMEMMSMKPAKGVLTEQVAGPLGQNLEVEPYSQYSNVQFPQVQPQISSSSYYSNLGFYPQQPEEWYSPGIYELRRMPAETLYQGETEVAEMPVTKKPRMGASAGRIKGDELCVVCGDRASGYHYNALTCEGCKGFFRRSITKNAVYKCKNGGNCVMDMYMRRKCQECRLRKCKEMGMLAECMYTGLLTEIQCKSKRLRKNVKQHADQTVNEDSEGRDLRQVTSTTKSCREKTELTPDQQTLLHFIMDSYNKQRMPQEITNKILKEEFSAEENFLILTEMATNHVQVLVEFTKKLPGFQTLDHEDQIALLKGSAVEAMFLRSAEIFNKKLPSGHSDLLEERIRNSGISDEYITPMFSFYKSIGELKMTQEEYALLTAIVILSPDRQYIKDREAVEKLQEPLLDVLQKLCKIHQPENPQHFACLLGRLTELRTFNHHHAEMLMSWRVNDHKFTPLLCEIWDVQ
# Liver [2] = experiment: Drug level in db/db mouse liver measured metabolites as taurine amide at 5 mg/kg, po after 240 mins; format: ADME, organism-based; set-up: dose 5 mg/kg, route oral; conditions: in vivo, 4 h
# Procedure, shortened: (§1)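 Mice got a single dose, 5 mg/kg po or 1 mg/kg iv. Liver and bile were sampled 240 min after dosing. Parent carboxylic acid, its acyl-glucuronide and its taurine amide were quantified separately, in ng/mL. Glucuronide identity was confirmed by glucuronidase digestion of bile or bile extracts, which regenerated the parent.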
# Liver [3] = experiment: Drug level in db/db mouse liver measured metabolites as glucuronide at 1 mg/kg, iv after 240 mins; format: ADME, organism-based; set-up: dose 1 mg/kg, route intravenous; conditions: in vivo, 4 h; procedure, shortened: as §1
# [4] = Plasma concentration in db/db mouse at 5 mg/kg, po after 10 mins; format: ADME, organism-based; set-up: dose 5 mg/kg, route oral; conditions: read-out: Drug uptake
# Procedure, shortened: (§2)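 Single dose to mice, 5 mg/kg po or 1 mg/kg iv. Plasma was sampled at 5, 10, 30, 90 and 240 min. Only parent compound was measured, in ng/mL.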
# Bile acid receptor [5] = molecular target: T1, Bile acid receptor; experiment: Agonist activity at human […] FXR LBD expressed in HEK293 cells coexpressing GAL4-DNA bindig domain and pFRluc by mammalian one-hybrid assay; format: functional, cell-based; conditions: read-out: EC50
# [6] = Plasma concentration in db/db mouse at 1 mg/kg, iv after 10 mins; format: ADME, organism-based; set-up: dose 1 mg/kg, route intravenous; conditions: read-out: Drug uptake; procedure, shortened: as §2
# [7] = molecular target: T2, Bile acid receptor (Homo sapiens) (UniProt Q96RI1); experiment: Agonist activity at human GST-fused FXR LBD assessed as cofactor peptide interaction with receptor ligand binding domain by FRET assay relative to GW-4064
# T2 sequence (whole entry): T1 sequence (Q96RI1 whole entry)
# Liver [8] = experiment: Drug level in db/db mouse liver measured metabolites as glucuronide at 5 mg/kg, po after 240 mins; format: ADME, organism-based; set-up: dose 5 mg/kg, route oral; conditions: in vivo, 4 h; procedure, shortened: as §1
# Liver [9] = experiment: Drug level in db/db mouse liver measured metabolites as carboxylic acid at 5 mg/kg, po after 240 mins; format: ADME, organism-based; set-up: dose 5 mg/kg, route oral; conditions: in vivo, 4 h; procedure, shortened: as §1
# [10] = Drug level in db/db mouse bile measured metabolites as taurine amide at 1 mg/kg, iv after 240 mins; format: ADME, organism-based; set-up: dose 1 mg/kg, route intravenous; conditions: in vivo, 4 h; procedure, shortened: as §1
# [11] = Oral bioavailability in db/db mouse at 5 mg/kg, po; format: ADME, organism-based; conditions: in vivo
# Procedure, shortened: (§3)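 Derived from the single-dose mouse plasma time courses of parent compound, 5-240 min. Dosing was 5 mg/kg po or 1 mg/kg iv. Volume of distribution is in mL/kg, clearance in mL/h/kg, and oral bioavailability in %.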
# [12] = Plasma concentration in db/db mouse at 5 mg/kg, po after 30 mins; format: ADME, organism-based; set-up: dose 5 mg/kg, route oral; conditions: read-out: Drug uptake; procedure, shortened: as §2
# [13] = Drug level in db/db mouse bile measured metabolites as glucuronide at 5 mg/kg, po after 240 mins; format: ADME, organism-based; set-up: dose 5 mg/kg, route oral; conditions: in vivo, 4 h
# [14] = Plasma concentration in db/db mouse at 1 mg/kg, iv after 5 mins; format: ADME, organism-based; set-up: dose 1 mg/kg, route intravenous; conditions: read-out: Drug uptake; procedure, shortened: as §2
# [15] = Clearance in db/db mouse at 5 mg/kg, po; format: ADME, organism-based; set-up: dose 5 mg/kg, route oral; conditions: in vivo
# Procedure, shortened: (§4)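 Mice received a single dose of 5 mg/kg po or 1 mg/kg iv. Plasma was sampled at 5, 10, 30, 90 and 240 min and the parent compound alone was measured (ng/mL). Clearance (mL/h/kg), Vd (mL/kg) and oral bioavailability were derived from these plasma profiles.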
# [16] = molecular target: T2, Bile acid receptor (Homo sapiens); experiment: Agonist activity at human […] FXR LBD expressed in HEK293 cells coexpressing GAL4-DNA bindig domain and pFRluc by mammalian one-hybrid assay relative to GW-4064; format: functional, cell-based
# Liver [17] = experiment: Drug level in db/db mouse liver measured metabolites as taurine amide at 1 mg/kg, iv after 240 mins; format: ADME, organism-based; set-up: dose 1 mg/kg, route intravenous; conditions: in vivo, 4 h; procedure, shortened: as §1
# Liver [18] = experiment: Drug level in db/db mouse liver measured metabolites as carboxylic acid at 1 mg/kg, iv after 240 mins; format: ADME, organism-based; set-up: dose 1 mg/kg, route intravenous; conditions: in vivo, 4 h; procedure, shortened: as §1
# Mus musculus [19] = experiment: Volume of distribution in db/db mouse at 1 mg/kg, iv; format: ADME, organism-based; set-up: dose 1 mg/kg, route intravenous; conditions: in vivo; procedure, shortened: as §3
# [20] = Plasma concentration in db/db mouse at 1 mg/kg, iv after 240 mins; format: ADME, organism-based; set-up: dose 1 mg/kg, route intravenous; conditions: read-out: Drug uptake; procedure, shortened: as §2
# [21] = Drug level in db/db mouse bile measured metabolites as taurine amide at 5 mg/kg, po after 240 mins; format: ADME, organism-based; set-up: dose 5 mg/kg, route oral; conditions: in vivo, 4 h; procedure, shortened: as §1
# [22] = molecular target: T2, Bile acid receptor (Homo sapiens); experiment: Agonist activity at human full length FXR transfected in HEK293 cells coexpressing pTRexDest/pGL2promotor assessed as luciferase activity by direct reporter cellular assay relative to GW-4064; format: functional, cell-based
# Bile acid receptor [23] = molecular target: T1, Bile acid receptor; experiment: Agonist activity at human full length FXR transfected in HEK293 cells coexpressing pTRexDest/pGL2promotor assessed as luciferase activity by direct reporter cellular assay; format: functional, cell-based; conditions: read-out: EC50
# [24] = Clearance in db/db mouse at 1 mg/kg, iv; format: ADME, organism-based; set-up: dose 1 mg/kg, route intravenous; conditions: in vivo; procedure, shortened: as §4
# [25] = Drug level in db/db mouse bile measured metabolites as carboxylic acid at 1 mg/kg, iv after 240 mins; format: ADME, organism-based; set-up: dose 1 mg/kg, route intravenous; conditions: in vivo, 4 h
# [26] = Plasma concentration in db/db mouse at 1 mg/kg, iv after 90 mins; format: ADME, organism-based; set-up: dose 1 mg/kg, route intravenous; conditions: read-out: Drug uptake; procedure, shortened: as §2
# [27] = Drug level in db/db mouse bile measured metabolites as carboxylic acid at 5 mg/kg, po after 240 mins; format: ADME, organism-based; set-up: dose 5 mg/kg, route oral; conditions: in vivo, 4 h
# [28] = Plasma concentration in db/db mouse at 5 mg/kg, po after 5 mins; format: ADME, organism-based; set-up: dose 5 mg/kg, route oral; conditions: read-out: Drug uptake; procedure, shortened: as §2
# [29] = Plasma concentration in db/db mouse at 1 mg/kg, iv after 30 mins; format: ADME, organism-based; set-up: dose 1 mg/kg, route intravenous; conditions: read-out: Drug uptake; procedure, shortened: as §2
# [30] = Drug level in db/db mouse bile measured metabolites as glucuronide at 1 mg/kg, iv after 240 mins; format: ADME, organism-based; set-up: dose 1 mg/kg, route intravenous; conditions: in vivo, 4 h
# [31] = Plasma concentration in db/db mouse at 5 mg/kg, po after 90 mins; format: ADME, organism-based; set-up: dose 5 mg/kg, route oral; conditions: read-out: Drug uptake; procedure, shortened: as §2
# [32] = Plasma concentration in db/db mouse at 25 mg/kg bid after 4 hrs by LC/MS-MS analysis; format: ADME, organism-based; set-up: dose 25 mg/kg; conditions: read-out: Drug uptake
# Procedure, shortened: (§5)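 db/db mice were dosed twice daily for 12 days. Plasma and liver concentrations were determined 4 h and 24 h after the last administration.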
# [33] = Drug level in db/db mouse liver at 25 mg/kg bid after 24 hrs by LC/MS-MS analysis; format: ADME, organism-based; set-up: dose 25 mg/kg; conditions: read-out: Drug uptake
# Procedure, shortened: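 C57BL/KSK-mLep^db/mLep^db (db/db) mice dosed orally b.i.d. for 12 days at 1, 5 or 25 mg/kg. Liver concentrations of parent compound measured 24 h after the last administration.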
# Mus musculus [34] = experiment: Reduction in total plasma cholesterol level in db/db mouse at 1-25 mg/kg bid after 12 days; format: functional, organism-based
# Procedure, shortened: (§6)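 C57BL/KSK-mLep^db/mLep^db mice were dosed orally at 1, 5 and 25 mg/kg b.i.d. for 12 days. Total plasma triglycerides and total plasma cholesterol were measured, with cholesterol reported as mg/dl. Significance was given at p<0.05, <0.01 and <0.001 levels.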
# [35] = Drug level in db/db mouse liver at 25 mg/kg bid after 4 hrs by LC/MS-MS analysis; format: ADME, organism-based; set-up: dose 25 mg/kg; conditions: read-out: Drug uptake; procedure, shortened: as §5
# [36] = Plasma concentration in db/db mouse at 25 mg/kg bid after 24 hrs by LC/MS-MS analysis; format: ADME, organism-based; set-up: dose 25 mg/kg; conditions: read-out: Drug uptake; procedure, shortened: as §5
# Mus musculus [37] = experiment: Reduction in total plasma triglyceride level in db/db mouse at 1-25 mg/kg bid after 12 days; format: functional, organism-based; procedure, shortened: as §6
compound,measurement,setting,value
CN(Cc1ccc(C(=O)NCCS(=O)(=O)O)cc1)c1ccc(OCc2c(-c3c(Cl)cccc3Cl)noc2C2CC2)nc1C(F)(F)F,EC50,Bile acid receptor [1],14 nM
same,Drug uptake,Liver [2],262 ng/mL
same,Drug uptake,Liver [3],7 ng/mL
same,concentration at 10 min,[4],3 ng/mL
same,EC50,Bile acid receptor [5],1420 nM
same,concentration at 10 min,[6],59 ng/mL
same,Efficacy,[7],105%
same,Drug uptake,Liver [8],30 ng/mL
same,Drug uptake,Liver [9],6 ng/mL
same,Drug uptake,[10],24151 ng/mL
same,bioavailability,[11],5.8%
same,concentration at 0.5 h,[12],6 ng/mL
same,Drug uptake,[13],1055 ng/mL
same,concentration at 5 min,[14],72 ng/mL
same,CL/F,[15],3280 mL/min/kg
same,Efficacy,[16],57%
same,Drug uptake,Liver [17],350 ng/mL
same,Drug uptake,Liver [18],8 ng/mL
same,Vd,Mus musculus [19],31.7 L/kg
same,concentration at 4 h,[20],8 ng/mL
same,Drug uptake,[21],32442 ng/mL
same,Efficacy,[22],49%
same,EC50,Bile acid receptor [23],925 nM
same,clearance,[24],190 mL/min/kg
same,Drug uptake,[25],12 ng/mL
same,concentration at 1.5 h,[26],19 ng/mL
same,Drug uptake,[27],32 ng/mL
same,concentration at 5 min,[28],1 ng/mL
same,concentration at 0.5 h,[29],3 ng/mL
same,Drug uptake,[30],169 ng/mL
same,concentration at 1.5 h,[31],12 ng/mL
CC[C@H]1[C@@H](O)[C@@H]2[C@H](CC[C@]3(C)[C@@H]([C@H](C)CCC(=O)O)CC[C@@H]23)[C@@]2(C)CC[C@@H](O)C[C@@H]12 [OBETICHOLIC ACID],concentration at 4 h,[32],2.12 µM
same,concentration at 24 h,[33],16.6 µM
same,Activity,Mus musculus [34],Active
same,concentration at 4 h,[35],13.9 µM
same,concentration at 24 h,[36],3.24 µM
same,Activity,Mus musculus [37],Active
